Screening results (PubChem BioAssay)
TAAR1 antagonist = human TAAR1 antagonism; CHO RD-HGA16 TAAR1, Fluo-8 calcium fluorescence, antagonist; inhibition, % at 3 µM; 360,000 tested, 1.5% active; AID 624466;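 active = inhibition above a per-plate cutoff, the mean inhibition of test compounds on that plate plus 3 SD, cut at about 49% in these data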;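 note: 0% = DMSO plus EC80 beta-PEA response and 100% = DMSO alone without agonist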
Target sequence (Q96RJ0 whole entry, looked up): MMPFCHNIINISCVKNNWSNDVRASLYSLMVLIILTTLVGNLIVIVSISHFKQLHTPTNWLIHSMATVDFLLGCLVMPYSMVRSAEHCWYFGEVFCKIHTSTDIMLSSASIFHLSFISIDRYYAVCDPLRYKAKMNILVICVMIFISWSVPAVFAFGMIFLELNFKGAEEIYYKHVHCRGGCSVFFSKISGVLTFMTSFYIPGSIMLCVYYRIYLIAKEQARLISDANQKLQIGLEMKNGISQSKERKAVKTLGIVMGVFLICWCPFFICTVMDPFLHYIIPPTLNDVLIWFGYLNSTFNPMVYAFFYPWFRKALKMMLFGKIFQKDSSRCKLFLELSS
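Test system: CHO RD-HGA16 cells bearing hTAAR1 | Reagent: β-PEA, EC80 | Compound dosing: 3 µM, single point | Schedule: Dye loading 75 min at 37 °C, then 30 min room temperature | Signal: Calcium fluorescence with Fluo-8 | Evaluation: Percent inhibition of PEA-evoked calcium signal, max/basal emission ratio | Control set: DMSO-only wells and EC80 β-PEA-stimulated wells | Repeats: Singlicate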
TAAR1 agonist = agonists of human TAAR1 | CHO RD-HGA16 TAAR1, Fluo-8 calcium fluorescence; vehicle wells 0%, saturating PEA agonist 100% | 360,000 tested, 0.99% active | Q96RJ0 | activation, % at 3 µM;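 active = activation above the mean activation of all test compounds in the run plus 3 SD, cut at about 38% in these data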
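System: CHO-derived RD-HGA16 cells with stable Gα16 and human TAAR1. Times: 17-24 h plating, Fluo-8 75 min 37 °C, 30 min RT. Measured by: calcium-sensitive Fluo-8 signal, excitation 470-495, emission 515-575 nm. Read-out basis: % activation relative to PEA EC100 response. Control set: DMSO and PEA EC100. Repeats: no replicates (n 1).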
GPR7 antagonist = human neuropeptides B/W receptor 1 antagonism | P48145 | GPR7-expressing cells, fluorescence antagonist assay | inhibition, % at 4.4 µM | 290,000 tested, 1.1% active | AID 1861; in the data active = inhibition above about 16%, passing the limit was not always enough;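 note: cells stimulated with the agonist NPW; 0% = agonist with vehicle and 100% = vehicle without agonist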
OX1R antag-1 = blocks the human orexin 1 receptor; 330,000 tested, 1.8% active; AID 485270; inhibition, % at 6.6 µM; OX1R-expressing cells, FRET antagonist read-out; in the data active = inhibition mostly above about 38%, no sharp cut-off; inactive = mostly below about 40%;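 note: 0% = agonist challenge alone and 100% = reference antagonist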
Target sequence (O43613 whole entry, looked up): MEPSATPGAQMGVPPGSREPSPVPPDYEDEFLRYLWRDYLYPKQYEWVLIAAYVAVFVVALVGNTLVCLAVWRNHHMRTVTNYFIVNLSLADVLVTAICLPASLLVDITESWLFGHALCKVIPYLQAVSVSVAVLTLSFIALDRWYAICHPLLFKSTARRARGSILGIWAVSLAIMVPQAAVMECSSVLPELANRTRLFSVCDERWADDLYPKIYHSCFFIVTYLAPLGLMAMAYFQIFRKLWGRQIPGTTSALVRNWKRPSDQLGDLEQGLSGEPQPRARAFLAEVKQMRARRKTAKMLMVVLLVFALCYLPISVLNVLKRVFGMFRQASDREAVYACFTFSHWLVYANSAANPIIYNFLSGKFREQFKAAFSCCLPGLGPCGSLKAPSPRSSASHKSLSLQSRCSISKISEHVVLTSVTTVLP
OX1R antag-2 = human HCRTR1 antagonism; CHO/OX1R cells, Fluo-8 calcium fluorescence, orexin A; AID 434989; inhibition, % at 5 µM; O43613; 330,000 tested, 0.43% active;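 active = inhibition above its plate's threshold, mean inhibition of all tested compounds on the plate plus 3 SD, cut at about 37% in these data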;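 note: 0% = orexin A challenge wells and 100% = SB-334867-A antagonist wells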
CHO parental Ca = signal in parental CHO cells, OX1R antagonist counter-screen; parental CHO-K1, ATP-induced calcium, Fluo-8 fluorescence; inhibition, % at 5.6 µM; 330,000 tested, 0.63% active;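 active = inhibition above that plate's mean sample inhibition plus 3 SD, cut at about 26% in these data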;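 note: 0% = ATP-challenged DMSO wells and 100% = DMSO wells without ATP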
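material = parental CHO cells | also added = ATP as calcium-mobilizing challenge | dosing = single point at 5.6 µM | detection = intracellular calcium via Fluo-8 no-wash fluorescent dye | read-out = % inhibition | benchmarks = low control ATP plus DMSO, high control DMSO only | repeats = one well per compound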
TAAR1 ag confirm = human TAAR1 agonism, confirmed | 2,400 tested, 82% active | CHO RD-HGA16 TAAR1, Fluo-8 calcium fluorescence; scaled: DMSO 0%, maximal phenethylamine 100% | AID 651783 | activation, % at 3 µM | shares compounds with TAAR1 agonist;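 active = activation above a cutoff set at the run's mean compound activation plus 3 SD, cut at about 39% in these data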
Ga16 ag counter = counter-screen for TAAR1 agonists: nonselective agonists in parental cells; AID 651787; CHO-Ga16 parental, Fluo-8 calcium fluorescence; normalized to maximal ATP response, DMSO zero; 2,400 tested, 50% active; activation, % at 3 µM; shares compounds with TAAR1 agonist;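 active = activation above the run cutoff, the mean activation over all tested wells plus 3 SD, cut at about 12% in these data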;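 note: 0% = DMSO wells and 100% = maximal ATP response on the peak over basal ratio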
TAAR1 desensitize = counter-screen for human TAAR1 agonists: agonists that desensitize TAAR1 | shares compounds with TAAR1 agonist | CHO RD-HGA16 hTAAR1, Fluo-8 calcium, beta-PEA response inhibition | inhibition, % at 3 µM | 2,400 tested, 46% active | AID 651951;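 active = inhibition above the run cutoff, the mean inhibition of all test compounds plus 3 SD, cut at about 49% in these data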;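 note: beta-PEA stimulus applied at its EC80; loss of beta-PEA calcium signal after compound pretreatment read as receptor desensitization; 0% = DMSO with beta-PEA at EC80 and 100% = DMSO alone without agonist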
Ga16 nonsel ant = counter-screen for TAAR1 agonists: nonselective Ga16 antagonists; 2,400 tested, 39% active; inhibition, % at 3 µM; shares compounds with TAAR1 agonist; AID 651952; CHO-Ga16 ATP-induced calcium, Fluo-8 fluorescence;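 active = inhibition above the plate's mean compound inhibition plus 3 SD, computed per plate, cut at about 22% in these data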;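 note: 0% = EC80 ATP with DMSO and 100% = DMSO wells without ATP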
* hit, by the source's call; . = no result given. The list is not random: actives were taken first. Their share in the collection is about 4.6%.

SMILES | TAAR1 antagonist | TAAR1 agonist | GPR7 antagonist | OX1R antag-1 | OX1R antag-2 | CHO parental Ca | TAAR1 ag confirm | Ga16 ag counter | TAAR1 desensitize | Ga16 nonsel ant
Cc1cc2c(cc1S(=O)(=O)CCC(=O)NCCc1ccccc1)OCC(=O)N2 | 51.5* | 88.7* | -8.5 | 23.1 | -24.6 | -6.5 | 100.8* | 0.3 | 74.7* | 1.1
Cc1ccc(N2C(N)=C(C#N)C(c3cccs3)C3=C2CC(C)(C)CC3=O)cc1 (configuration not stated) | -12.1 | 45.4* | -6.4 | 8.7 | -35.3 | -33.9 | 39.0* | 11.9* | 0.2 | 5.2
COC(=O)[C@]12C[C@H](CC(=O)N3CCN(C(=O)C4CC4)CC3)C(=O)N(CCC3=CCCCC3)C1=C[C@H](COCc1ccccc1)O[C@@H]2C | -3.9 | -0.3 | . | . | . | . | . | . | . | .
COc1ccc(NC2=NCCCCC2)cc1 | 7.3 | 2.7 | -2.5 | 4.2 | -17.1 | 3.9 | . | . | . | .
COc1cc(C(=O)CCN2CCC(c3ccccc3)C2)cc(OC)c1OC (configuration not stated) | 85.8* | 92.2* | 3.8 | 11.4 | -34.3 | -17.2 | 105.2* | 0.2 | 95.6* | 5.1
O=C(NCc1ccccc1)c1nc(-c2c(F)cccc2F)oc1-c1ccccc1 | -29.3 | 3.6 | . | . | . | . | . | . | . | .
Cc1[nH]c2ccccc2c1CN1CCc2ccccc2C1 | . | . | -5.7 | 6.0 | 2.8 | -6.1 | . | 3.8 | . | 5.6
NC(c1csc(Nc2nncc3ccccc23)n1)C1CCCCC1 (configuration not stated) | 9.5 | 36.2 | . | . | . | . | . | . | . | .
COC(=O)c1c(NC(=O)CN2CCC(C(N)=O)CC2)c2c(C)cccc2n1C | -12.6 | 4.5 | -7.0 | 26.0 | -12.2 | -3.6 | . | . | . | .
CN(C)C=Nc1c(Br)cc(Br)c2nonc12 | 77.8* | 86.9* | -10.4 | 42.7 | 58.0* | 64.4* | 48.3* | 72.8* | 56.4* | 65.8*
CCOC(=O)c1ccc(N2CN(CCc3ccccc3)CNC2=S)cc1 | . | . | -12.0 | 3.4 | 3.5 | -6.5 | . | 5.2 | . | 2.6
O=C(Cc1c[nH]c2ccccc12)Nc1ccc(Nc2ccncc2)cc1 | -6.4 | 1.1 | . | . | . | . | . | . | . | .
c1ccc2c(c1)OCC(CNCC1COc3ccccc3O1)O2 (configuration not stated) | 1.0 | 4.7 | -6.3 | 9.4 | -25.4 | -14.9 | . | . | . | .
Cc1ccccc1S(=O)(=O)NC(=O)C1(C)CCN1C(=O)c1cccc(F)c1 (configuration not stated) | -20.8 | 3.6 | . | . | . | . | . | . | . | .
Cc1ccc(N/C(N)=N/c2nc3c(c(=O)[nH]2)CCCC3)c(C)c1 | 4.4 | 2.6 | 9.8 | 9.5 | -20.6 | -13.3 | . | . | . | .
C=CCN1C=C/C(=C\C=C(C#N)C#N)c2ccccc21 | 28.8 | 66.0* | -2.8 | 31.7 | 4.1 | 19.3 | 74.5* | 8.4 | 66.0* | 26.1*
Cc1ccc(Cn2cc(CN3CC(N4CCN(C5CCN(C)CC5)CC4)CS3(=O)=O)nn2)cc1 (configuration not stated) | -2.7 | 0.5 | . | . | . | . | . | . | . | .
C(=NOCCc1ccccc1)c1cccnc1 | . | . | . | . | . | . | . | 0.2 | . | 6.2
O=C(NCc1ccccc1)N1CCN(c2ccc(Cl)c(Cl)c2)CC1 | 101.4* | 95.2* | 13.8 | 46.5 | 38.2 | 41.8* | 17.5 | 10.3 | 42.8 | 35.6*
CN(C)CCOC1(Cc2ccc(F)cc2)CCC(C(C)(C)C)CC1 (configuration not stated) | 24.9 | 56.0* | . | . | . | . | 50.6* | 34.3* | 33.5 | 23.1*
COc1ccccc1CCNC(=O)C(=O)NCC1CCCN1S(=O)(=O)c1ccccc1 (configuration not stated) | 58.6* | 49.2* | . | 48.7* | 20.4 | -33.2 | 72.4* | 8.2 | 64.6* | 30.6*
COc1cccc2sc3ccc(C#Cc4ccc(N)cc4)cc3c(=O)c12 | 41.4 | 7.0 | -11.2 | 29.7 | -15.6 | -13.9 | . | . | . | .
Cc1ccccc1-n1c(=O)cc(N2CCc3ccccc3C2)[nH]c1=O | 54.1* | 92.0* | -2.9 | -0.7 | -12.4 | -8.3 | 96.7* | 3.2 | 79.5* | 7.2
Cc1ccc(OC(C)C(=O)Nc2ccc(S(=O)(=O)N3CCOCC3)cc2)cc1 (configuration not stated) | 25.9 | 65.8* | 14.6 | 0.4 | 11.4 | 9.5 | 77.4* | 51.4* | 41.8 | 32.6*
CN(C)CCCN(C(=O)c1ccc(S(=O)(=O)N(C)C2CCCCC2)cc1)c1nc2ccc(F)cc2s1 | 20.0 | 47.0* | 18.6 | 5.3 | -15.4 | -21.5 | 48.6* | 21.9* | 48.9* | 32.5*
SMILES | TAAR1 antagonist | TAAR1 agonist | GPR7 antagonist | OX1R antag-1 | OX1R antag-2 | CHO parental Ca | TAAR1 ag confirm | Ga16 ag counter | TAAR1 desensitize | Ga16 nonsel ant
CCOC(=O)c1c(-c2cccs2)csc1NC(=O)CN1CCOCC1 | 28.2 | 43.9* | 1.1 | 34.9 | -2.3 | -0.1 | 30.5 | 38.2* | 28.7 | 35.3*
CC(=O)Nc1cccc(NC(=O)C(=O)NCC(c2ccco2)N2CCc3ccccc3C2)c1 (configuration not stated) | 0.7 | 56.6* | . | 8.9 | -29.2 | -4.5 | 62.9* | 10.5 | 53.5* | 30.8*
Cc1ccccc1C(=O)N(C)[C@H]1C[C@H]2c3[nH]c4c(-c5ccc6c(c5)OCO6)cccc4c3CCN2C(=O)[C@H]1[C@H](C)O | -18.8 | 1.3 | . | . | . | . | . | . | . | .
Cc1ccc(N2CN(CCc3ccccc3)CNC2=S)cc1 | 59.5* | 73.2* | -12.3 | 1.2 | -15.2 | -21.4 | 90.2* | -0.1 | 81.2* | 7.6
O=C1NC2(CCCCC2)C(=O)N1Cc1cccc(C(F)(F)F)c1 | -19.0 | 71.2* | -0.4 | 14.4 | -20.3 | -0.9 | 2.8 | 0.3 | -7.0 | 9.4
N#Cc1cccc(NC(=O)CSc2ccc3c4c(cccc24)C(=O)c2ccccc2-3)c1 | 86.5* | 86.1* | -6.4 | 61.5 | 75.3* | 58.8* | 46.8* | 56.9* | 73.5* | 76.7*
CSc1ccc(C(=O)NCC2CCN(C(=O)C(=O)c3cc4ccccc4o3)CC2)cc1 | -22.5 | 2.3 | . | . | . | . | . | . | . | .
O=C(Nc1cccc(N2C(=O)C=CC2=O)c1)c1cccs1 | 21.9 | 56.7* | . | 22.0 | -4.7 | -6.2 | 27.4 | 18.9* | 23.9 | 21.6*
Cc1ccc(N(C)c2nc(N)nc(N)c2N=O)cc1 | 24.3 | 59.1* | . | . | . | . | 53.4* | 64.8* | 35.0 | 37.1*
